Test results taken from ChEMBL document CHEMBL4428115, “Molecular docking studies, biological and toxicity evaluation of dihydroisoquinoline derivatives as potential anticancer agents” (Bioorg Med Chem, 2016).
The source made the active and inactive calls. The rule behind the calls is not given here.

Tests used:
[1] = Selectivity index, ratio of IC50 for mouse BALB/3T3 cells to IC50 for human A498 cells
[2] = tested on: HL-60; assay: Decrease in cyclin E expression in human HL60 cells at 1 ug/ml after 72 hrs by Western-blot analysis; type: functional, cell-based
Summary of the method: (§1)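 HL-60 (2 × 10^5 cells/mL) treated 72 h at 1 µg/mL with DMSO control, then lysed in RIPA buffer with protease/phosphatase inhibitors. 100 µg protein resolved on 4–20% gels and transferred to nitrocellulose. Probed with rabbit primary antibody, fluorescein-linked anti-rabbit secondary, then anti-fluorescein–alkaline phosphatase with ECF substrate; fluorescence scanned. Densitometry normalized to actin, reported as fold change versus control.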

[3] = Selectivity index, ratio of IC50 for mouse BALB/3T3 cells to IC50 for human HL60 cells; type: toxicity; conditions: BALB/3T3 cells versus HL60 cells, read-out: Ratio IC50
Summary of the method: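 Ratio of the BALB/3T3 IC50 to the HL-60 or HL-60/MX2 IC50. Cells were plated at 1 × 10^4 per well 24 h before dosing and exposed for 72 h to 0.01–1000 µg/mL from DMSO stock. BALB/3T3 was read by SRB (TCA fix, 540 nm) and the leukemia lines by MTT (4 h, SDS/DMF lysis, 570 nm). Triplicates; 3–5 experiments.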

[4] = Antioxidant activity assessed as DPPH free radical scavenging activity; type: functional
[5] = tested on: A498; assay: Antiproliferative activity against human A498 cells; type: functional, cell-based
[6] = Selectivity index, ratio of IC50 for mouse BALB/3T3 cells to IC50 for human K562 cells; type: toxicity; conditions: BALB/3T3 cells versus K562 cells, read-out: Ratio IC50
[7] = tested on: HL-60; assay: Effect on Bax expression in human HL60 cells at 1 ug/ml after 72 hrs by Western-blot analysis; type: functional, cell-based; summary of the method: as §1
[8] = tested on: MCF10; assay: Antiproliferative activity against human MCF10 cells after 72 hrs by SRB assay; type: cell-based; conditions: MCF10, 72 h
Summary of the method: (§2)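 Adherent cells plated at 1 × 10^4 per well 24 h before treatment, then exposed 72 h to compounds diluted from 20 mg/mL DMSO stock (0.01–1000 µg/mL). Fixed in cold 50% TCA at 4°C for 1 h, stained with 0.4% sulforhodamine B, bound dye extracted with 10 mM Tris, OD at 540 nm. Triplicates, 3–5 experiments; IC50 per experiment, mean ± SD.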

[9] = Selectivity index, ratio of IC50 for mouse BALB/3T3 cells to IC50 for human CCRF-CEM cells; type: toxicity; conditions: BALB/3T3 cells versus CCRF-CEM cells, read-out: Ratio IC50
[10] = tested on: LNCaP; assay: Antiproliferative activity against human LNCAP cells; type: functional, cell-based
[11] = tested on: CEM/C2; assay: Antiproliferative activity against human CEM/C2 cells; type: functional, cell-based
[12] = Selectivity index, ratio of IC50 for mouse BALB/3T3 cells to IC50 for human A549 cells
[13] = tested on: A549; assay: Antiproliferative activity against human A549 cells; type: functional, cell-based
[14] = tested on: MCF7; assay: Antiproliferative activity against human MCF7 cells after 72 hrs by SRB assay; type: functional, cell-based; conditions: MCF7, 72 h; summary of the method: as §2
[15] = Acute toxicity in Wistar rat assessed as mortaliity topically applied to shaved dorsal skin as single dose for 24 hrs measured for 14 days; conditions: in vivo, topical or ocular
Summary of the method: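 Wistar rats, 5 males and 5 females; single 2000 mg/kg bw dermal application to shaved dorsal skin (about 41 cm2 per male, 31 cm2 per female) for 24 h. General and detailed clinical observations daily over a 14-day observation period, then animals euthanized; treated skin examined for pathological changes.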

[16] = Selectivity index, ratio of IC50 for human MCF10 cells to IC50 for human HL60 cells; type: toxicity; conditions: MCF10 cells versus HL60 cells, read-out: Ratio IC50
Summary of the method: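 Selectivity index is the ratio of the IC50 for the normal line to the IC50 for the cancer line. Both IC50 values come from 72 h antiproliferative assays: SRB for adherent cells, MTT for HL-60.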

[17] = tested on: HL-60; assay: Antiproliferative activity against human HL60 cells after 72 hrs by MTT assay; type: functional, cell-based; conditions: HL-60, 72 h
Summary of the method: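 Leukemia cells seeded at 1 × 10^4 per well 24 h before adding compounds (0.01–1000 µg/mL from DMSO stock), exposed 72 h. MTT (5 mg/mL stock) added for 4 h, then DMF/SDS lysis mixture; absorbance at 570 nm read after 24 h. Triplicates per experiment, 3–5 repeats; IC50 calculated per experiment, reported as mean ± SD.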

[18] = Antiproliferative activity against HLMEC after 72 hrs by SRB assay; design: species or system Homo sapiens; summary of the method: as §2
[19] = tested on: A549; assay: Potency index, ratio of bestatin IC50 to compound IC50 for human A549 cells; type: functional
[20] = Selectivity index, ratio of IC50 for mouse BALB/3T3 cells to IC50 for human LoVo cells; type: toxicity; conditions: BALB/3T3 cells versus LoVo cells, read-out: Ratio IC50
[21] = tested on: Raji; assay: Antiproliferative activity against human Raji cells; type: functional, cell-based
[22] = Selectivity index, ratio of IC50 for mouse BALB/3T3 cells to IC50 for human HCV29T cells; type: toxicity; conditions: BALB/3T3 cells versus HCV29T cells, read-out: Ratio IC50
[23] = Selectivity index, ratio of IC50 for mouse BALB/3T3 cells to IC50 for human MCF7 cells; type: toxicity; conditions: BALB/3T3 cells versus MCF7 cells, read-out: Ratio IC50
Summary of the method: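 Selectivity index is the BALB/3T3 IC50 divided by the MCF-7 IC50. Both adherent lines were plated at 1 × 10^4 per well, dosed 24 h later with 0.01–1000 µg/mL (diluted from 20 mg/mL DMSO stock) for 72 h, then fixed with cold TCA and stained with SRB, reading at 540 nm. Triplicate wells; 3–5 repeat experiments.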

[24] = Selectivity index, ratio of IC50 for mouse BALB/3T3 cells to IC50 for human LNCAP cells; type: toxicity; conditions: BALB/3T3 cells versus LNCAP cells, read-out: Ratio IC50
[25] = Selectivity index, ratio of IC50 for mouse BALB/3T3 cells to IC50 for human CEM/C2 cells; type: toxicity; conditions: BALB/3T3 cells versus CEM/C2 cells, read-out: Ratio IC50
[26] = tested on: HL-60; assay: Effect on cyclin A levels in human HL60 cells at 1 ug/ml after 72 hrs by Western-blot analysis; type: functional, cell-based; summary of the method: as §1
[27] = tested on: HL-60; assay: Cell cycle arrest in human HL60 cells assessed as accumulation at G0/G1 phase at 1 to 3 ug/ml after 72 hrs by propidium iodide staining based flow cytometry; type: functional
Summary of the method: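 HL-60 seeded at 2 × 10^5 cells/mL 24 h before treatment, exposed 72 h to 1 or 3 µg/mL, with DMSO solvent and cisplatin controls. Cells fixed in 70% ethanol at −20°C, treated with RNase 8 µg/mL at 37°C for 1 h, stained 30 min with PI 50 µg/mL at 4°C. DNA content by flow cytometry; three independent experiments, mean ± SD.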

[28] = Antioxidant activity assessed as ABTS free radical scavenging activity; type: functional
[29] = tested on: MCF7; assay: Potency index, ratio of bestatin IC50 to compound IC50 for human MCF7 cells; type: functional
[30] = Antiproliferative activity against human LoVo/DX cells; type: functional, cell-based

## CCOC(=O)C1(C(=O)OCC)Cc2cc(OCc3ccccc3)cc(OCc3ccccc3)c2C=N1
[1]
  Ratio IC50: 2.7
[2]
  Activity: Active
[3]
  selectivity ratio: 5.8
[4]
  IC50: 1000 µM
[5]
  IC50: 13.3 µM
[6]
  selectivity ratio: 0.5
[7]
  Activity: inactive
[8]
  IC50: 40.2 µM
[9]
  selectivity ratio: 51.3
[10]
  IC50: 3.3 µM
[11]
  IC50: 0.4 µM
[12]
  Ratio IC50: 2.7
[13]
  IC50: 13.1 µM
[14]
  IC50: 9.6 µM
[15]
  LD50 at 14 days: > 2000 mg/kg
[16]
  selectivity ratio: 4 to 8
[17]
  IC50: 6.2 µM
[18]
  IC50: 6.8 µM
[19]
  Ratio IC50: 18
[20]
  selectivity ratio: 32.6
[21]
  IC50: 0.6 µM
[22]
  selectivity ratio: 4.1
[23]
  selectivity ratio: 3.7
[24]
  selectivity ratio: 10.9
[25]
  selectivity ratio: 89.7
[26]
  Activity: inactive
[27]
  Activity: Active
[28]
  Activity: inactive
[29]
  Ratio IC50: 15
[30]
  IC50: 4.1 µM
